For orientation: half-life means the time in which the quantity being followed falls by half.

SMILES strings stand for the structures. The source made the active and inactive calls. The calls are words filed in the database; no cut-off is given here.

In data set [1] the test system is Hydroxyapatite. Briefly: Binding affinity to bone mineral hydroxyapatite at pH 7.4 at 300 uM by photometric analysis. The method, boiled down: (§1)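 Test compound at 300 μM in 4 mM sodium phosphate with 150 mM NaCl, at pH 6.0 or pH 7.4, concentration checked by absorbance at 495 nm. Hydroxyapatite powder (30 equiv) added, stirred, incubated at 37 °C, with a matching sample without hydroxyapatite as control. Centrifuged at 0–6 h and 20 h. Supernatant A495 read (ε 10650 M⁻¹ cm⁻¹). % bound = (no-HA − HA conc)/no-HA conc × 100. Mean of three measurements.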

Data set [2] can be described thus: Toxicity in iv dosed Balb/c nude mouse administered as doxorubicin equivalents once a week for 3 weeks. The format is organism-based. As to conditions: in vivo. Put shortly: (§2)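 Female Balb/C nude mice, five weeks old, about 20 g, three per group. Prodrug dissolved at 3.4 mM in sterile 10 mM sodium phosphate/sodium chloride buffer, pH 7.4. Given i.v. once weekly for three weeks at 8, 16 or 24 mg/kg doxorubicin equivalents. Behaviour and welfare checked daily, body weight every two days, observation over four weeks.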

A short description of data set [3]: Binding affinity to bovine bone matrix at pH 6 at 300 uM after 4 hrs by spectrophotometric analysis. Type of data set: ADME, Bos taurus. The following applies: cattle, pH 6, 4 h. The method, boiled down: (§3)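 Cortical bovine backbone bone cut into 6×4×1 mm pieces, washed with water and absolute ethanol, dried. About 50 mg bone stirred at 37 °C with 300 μM prodrug in 4 mM Na₂HPO₄, 150 mM NaCl, pH 6.0 or 7.4. Control without bone. Centrifuged, supernatant A495 read. % bound = (conc without bone − conc with bone)/conc without bone × 100.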

In data set [4] the test system is Hydroxyapatite. As to the kind of experiment: Binding affinity to bone mineral hydroxyapatite at pH 6 at 300 uM by photometric analysis. Put shortly: as §1
For another data set, the species on record is Bos taurus. As to the kind of experiment: Binding affinity to bovine bone matrix at pH 7.4 at 300 uM after 4 hrs by spectrophotometric analysis. The method, boiled down:
as §3

For data set [5], the system named is Hydroxyapatite. Briefly: Binding affinity to bone mineral hydroxyapatite at pH 6 at 300 uM up to 24 hrs by photometric analysis. The method, boiled down:
(§4)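 Compound diluted to 300 μM (checked by absorbance at 495 nm, ε 10650 M⁻¹ cm⁻¹) in 4 mM sodium phosphate, 150 mM NaCl at pH 6.0 or 7.4. Hydroxyapatite (30 equiv) added, stirred at 37 °C. Parallel solution without HA as control. Centrifuged at 0–6 h and 20 h; supernatant A495 read. Mean of three measurements. % bound = (conc without HA − conc with HA)/conc without HA × 100.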

Data set [6] concerns Mus musculus. As to the kind of experiment: Toxicity in Balb/c nude mouse assessed as mortality at 24 mg/kg, iv of doxorubicin equivalents measured on day 7. Also noted: dose 24 mg/kg, route intravenous. The following applies: in vivo. The format is organism-based. The method, boiled down: as §2
The subject of data set [7] is Plasma. Briefly: Stability in human plasma assessed as doxorubicin formation over 6 hrs by HPLC analysis. The format is ADME, cell-free. The method, boiled down: (§5)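 Prodrug stock (3 mM in 10 mM sodium phosphate, 0.15 M NaCl, pH 7.4) added to EDTA-anticoagulated plasma from healthy volunteers, final 600 μM. Incubated at 37 °C for 0, 0.5, 1, 3 and 6 h. Samples centrifuged; supernatant analysed by C18 RP-HPLC with detection at 495 nm.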

The nature of data set [8]: Prodrug conversion assessed as doxorubicin formation by HPLC analysis at pH 5 in presence of cathepsin B. The format is physicochemical. The method, boiled down: (§6)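 Prodrug stock (1.5 mM) mixed with human liver cathepsin B (0.4 mg/mL, 23.8 U/mg) in 50 mM sodium acetate, 100 mM NaCl, 4 mM EDTA, 8 mM L-cysteine at pH 5.0 or 6.0. Incubated at 37 °C. Aliquots taken at 5–120 min and analysed by gradient C18 RP-HPLC. Control at pH 5.0 omitted the enzyme.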

For data set [9], the system named is Hydroxyapatite. Briefly: Binding affinity to bone mineral hydroxyapatite at pH 7.4 at 300 uM after 24 hrs by photometric analysis.
Data set [10] in a line: […] by HPLC analysis at pH 5 in absence of cathepsin B. Type of data set: physicochemical. As to conditions: buffer.
Data set [11] has as its system Mus musculus. As to the kind of experiment: Toxicity in Balb/c nude mouse assessed as mortality at 16 mg/kg, iv of doxorubicin equivalents measured on day 7. The format is organism-based. Also noted: dose 16 mg/kg, route intravenous. The following applies: in vivo. The method, boiled down: as §2
For data set [12], the system named is Mus musculus. As to the kind of experiment: Toxicity in Balb/c nude mouse assessed as weight loss at 8 mg/kg, iv of doxorubicin equivalents administered once a week on days 0, 7 and 14 measured after 1 week. Type of data set: organism-based. Also noted: dose 8 mg/kg, route intravenous. The following applies: in vivo, 168 h. Put shortly: as §2
Data set [13] is described as follows: Prodrug conversion assessed as doxorubicin formation after 40 mins by HPLC analysis at pH 6 in presence of cathepsin B. The format is physicochemical. The following applies: pH 6, 40 min. The method, boiled down: as §6
Data set [14] concerns Hydroxyapatite. As to the kind of experiment: Binding affinity to bone mineral hydroxyapatite at pH 6 at 300 uM after 1 hr by photometric analysis. Put shortly: as §4
In data set [15] the test system is Hydroxyapatite. As to the kind of experiment: Binding affinity to bone mineral hydroxyapatite at pH 7.4 at 300 uM after 1 hr by photometric analysis. The method, boiled down: as §4
Data set [16] can be described thus: Half life of the compound by HPLC analysis at pH 5 in presence of cathepsin B. Type of data set: physicochemical. The method, boiled down:
as §6

Data set [17] has as its system Hydroxyapatite. As to the kind of experiment: Binding affinity to bone mineral hydroxyapatite at pH 7.4 at 300 uM after 5 hrs by photometric analysis. The method, boiled down:
as §4

Data set [18] relates to Mus musculus. Briefly: Toxicity in Balb/c nude mouse assessed as adverse effects at 8 mg/kg, iv of doxorubicin equivalents administered once a week on days 0, 7 and 14 measured after 1 week. Type of data set: organism-based. Also noted: dose 8 mg/kg, route intravenous. The following applies: in vivo, 168 h. The method, boiled down: as §2
Data set [19] relates to Plasma. As to the kind of experiment: Stability in human plasma assessed as anthracycline derivative formation over 6 hrs by HPLC analysis. The format is ADME, cell-free. Put shortly:
as §5

Data set [20] is described as follows: Prodrug conversion assessed as doxorubicin formation after 120 mins by HPLC analysis at pH 5 in presence of cathepsin B. The format is physicochemical. As to conditions: pH 5, 2 h. The method, boiled down: as §6
Data set [21] is described as follows: Prodrug conversion assessed as doxorubicin formation at pH 5.5 at 600 uM by HPLC analysis. The format is physicochemical. The following applies: pH 5.5, 600 µM; TDE = time-dependent effect. Put shortly: (§7)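 Prodrug at a final 2.4 mM in 4 mM sodium phosphate, 150 mM NaCl (pH 7.4), brought to pH 5.5 with 50 mM sodium acetate (pH 4.5). Held at room temperature; samples diluted to 600 μM and analysed by isocratic C18 HPLC (30% CH₃CN/10 mM phosphate pH 7.8) at 5–300 min.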

Data set [22] in a line: Half life of the compound at pH 5.5 at 600 uM by HPLC analysis. Type of data set: physicochemical. The method, boiled down:
as §7

The test system of data set [23] is Mus musculus. As to the kind of experiment: Toxicity in Balb/c nude mouse assessed as adverse effects at 16 mg/kg, iv of doxorubicin equivalents administered once a week on days 7, 14 and 21. The format is organism-based. Also noted: dose 16 mg/kg, route intravenous. As to conditions: in vivo. The method, boiled down:
as §2

The subject of data set [24] is Mus musculus. As to the kind of experiment: Toxicity in Balb/c nude mouse assessed as adverse effects at 24 mg/kg, iv of doxorubicin equivalents administered once a week on days 7, 14 and 21. The format is organism-based. Also noted: dose 24 mg/kg, route intravenous. The following applies: in vivo. The method, boiled down:
as §2

For data set [25], the system named is Mus musculus. Briefly: Toxicity in Balb/c nude mouse assessed as anemia at 24 mg/kg, iv of doxorubicin equivalents administered once a week on days 7, 14 and 21 measured 13 days post-last dose. Type of data set: organism-based. Also noted: dose 24 mg/kg, route intravenous. As to conditions: in vivo, 312 h. The method, boiled down:
as §2

Data set [26] deals with Mus musculus. Briefly: Toxicity in Balb/c nude mouse assessed as change in body weight at 24 mg/kg, iv of doxorubicin equivalents administered once a week on days 7, 14 and 21. The format is organism-based. Also noted: dose 24 mg/kg, route intravenous. As to conditions: in vivo. The method, boiled down:
as §2

For data set [27], the system named is Mus musculus. As to the kind of experiment: Toxicity in Balb/c nude mouse assessed as mortality at 24 mg/kg, iv of doxorubicin equivalents administered once a week on days 7, 14 and 21 measured 13 days post-last dose. Also noted: dose 24 mg/kg, route intravenous. As to conditions: in vivo, 312 h. The format is organism-based. Put shortly:
as §2

With `COc1cccc2c1C(=O)c1c(O)c3c(c(O)c1C2=O)C[C@@](O)(C(=O)CO)C[C@@H]3O[C@H]1C[C@H](N)[C@H](O)[C@H](C)O1` [DOXORUBICIN], the result with Hydroxyapatite [1], in the data set on Hydroxyapatite [4] and in the data set listed under Bos taurus was inactive. Also, the MTD at 504 h in data set [2] came out at 8 mg/kg. Further, the Activity entry in data set [3] is reported as “Not Active”.

Turning to `COc1cccc2c1C(=O)c1c(O)c3c(c(O)c1C2=O)C[C@@](O)(C(=O)CO)C[C@@H]3O[C@H]1C[C@H](NC(=O)OCc2ccc(NC(=O)[C@H](C)NC(=O)[C@@H](NC(=O)CCCCCN3C(=O)CC(SCCCSCC(P(=O)(O)O)P(=O)(O)O)C3=O)C(C)C)cc2)[C@H](O)[C@H](C)O1.N.N.N.N` (some centres not stated), the Activity with Hydroxyapatite [5] is 90%; in the data set on Mus musculus [6], “Toxic”; with Hydroxyapatite [9] it was 100%; in the data set on Mus musculus [11], “Toxic”; in the data set on Mus musculus [12] it was “Non-toxic”; with Hydroxyapatite [14], 65%. The Activity is 50% with Hydroxyapatite [15]; 80% in data set [3]; 50% in the data set listed under Bos taurus; 90% in the data set with Hydroxyapatite [17]; “Non-toxic” in the data set on Mus musculus [18]. Further, the Stability entry (in the data set on Plasma [7]; in data set [10]; with Plasma [19]) was “Stable” in each case. The Drug metabolism result in [8], in data set [13] and in data set [20] was “Active” each time. For the same molecule, the MTD at 504 h in [2] is 8 mg/kg. The half-life in data set [16] worked out at 0.75 h.

For `COc1cccc2c1C(=O)c1c(O)c3c(c(O)c1C2=O)C[C@@](O)(C(=O)CO)C[C@@H]3O[C@H]1C[C@H](NC(=O)OCc2ccc(NC(=O)[C@H](CCCCN)NC(=O)[C@H](Cc3ccccc3)NC(=O)CCCCCN3C(=O)CC(SCCCSCC(P(=O)([O-])[O-])P(=O)([O-])[O-])C3=O)cc2)[C@H](O)[C@H](C)O1.O=C(O)C(F)(F)F.[Na+].[Na+].[Na+].[Na+]` (some centres not stated), the Drug metabolism entry in data set [8] is reported as “Active”.

For `COc1cccc2c1C(=O)c1c(O)c3c(c(O)c1C2=O)C[C@@](O)(/C(CO)=N/NC(=O)CCCCCN1C(=O)CC(SCCCSCC(P(=O)(O)O)P(=O)(O)O)C1=O)C[C@@H]3O[C@H]1C[C@H](N)[C@H](O)[C@H](C)O1.Cl.N.N.N.N` (some centres not stated), the Drug metabolism result in the data set on Plasma [7] was “Active”; in data set [21], “tde”; with Plasma [19], “Active”. Besides, in data set [22], the half-life at 600 µM is 2.5 h. Moreover, the Activity result with Mus musculus [12] was “Non-toxic”; in the data set on Mus musculus [23], “Non-toxic”; with Hydroxyapatite [14] it was 65%; in the data set with Mus musculus [24], “Non-toxic”; in the data set on Hydroxyapatite [15], 50%; in data set [3], 80%. Further, the Activity entry in the data set with Mus musculus [25] was “Toxic”; in the data set filed under Bos taurus, 50%; in the data set with Hydroxyapatite [17], 80%; in the data set on Mus musculus [18], “Non-toxic”; in the data set with Mus musculus [26] it was “Non-toxic”; with Mus musculus [27], “Toxic”. In addition, the MTD at 504 h in [2] was determined as 24 mg/kg.

For the origin of these results see ChEMBL document CHEMBL2169817, “Development of novel bisphosphonate prodrugs of doxorubicin for targeting bone metastases that are cleaved pH dependently or by cathepsin B: synthesis, cleavage properties, and binding properties to hydroxyapatite as well as bone matrix” (J Med Chem, 2012).
